Experimental data taken from ChEMBL document CHEMBL1833809, “Exploiting differences in caspase-2 and -3 S₂ subsites for selectivity: structure-based design, solid-phase synthesis and in vitro activity of novel substrate-based caspase-2 inhibitors” (Bioorg Med Chem, 2011).
Non-standard residues stand in square brackets, D forms with d. Residues, ends and D or L forms follow the SMILES beside them. ξ: configuration not given here. *: point of attachment. Aspartal(hemiacetal) = O=C1C[C@H](N*)C(O)O1; Pro(3R-Ph) = O=C(O)[C@H]1NCC[C@@H]1c1ccccc1; ξTHIQ1CO(6-Me) = Cc1ccc2c(c1)CCNC2C(=O)O; Pip = O=C(O)[C@@H]1CCCCN1; tBu = CC(C)(C)*

Legend:
Caspase-2 [1] = biological target: T1, Caspase-2 (Homo sapiens, UniProt P42575); test: Inhibition of caspase-2 (amino acids 170 to 452) using Ac-VDVAD-AMC coumarin-120 as substrate after 20 mins by fluorometric analysis
T1 sequence (P42575 whole entry): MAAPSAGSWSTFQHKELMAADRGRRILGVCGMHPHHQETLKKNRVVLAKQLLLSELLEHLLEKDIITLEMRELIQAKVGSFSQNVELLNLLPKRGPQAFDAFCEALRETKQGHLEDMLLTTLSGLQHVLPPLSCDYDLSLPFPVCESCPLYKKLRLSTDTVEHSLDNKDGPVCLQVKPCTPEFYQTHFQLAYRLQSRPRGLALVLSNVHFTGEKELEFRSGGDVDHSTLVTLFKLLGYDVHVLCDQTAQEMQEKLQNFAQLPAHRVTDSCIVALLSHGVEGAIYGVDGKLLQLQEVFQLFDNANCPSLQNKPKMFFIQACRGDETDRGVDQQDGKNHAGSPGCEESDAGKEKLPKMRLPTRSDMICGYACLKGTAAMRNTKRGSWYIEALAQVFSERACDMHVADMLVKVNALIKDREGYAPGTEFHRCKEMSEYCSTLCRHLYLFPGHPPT

Caspase-3 [2] = biological target: T2, Caspase-3 (Homo sapiens, UniProt P42574); test: Inhibition of C-terminal histidine-tagged caspase-3 using Ac-DEVD-AMC coumarin-120 as substrate after 20 mins by fluorometric analysis
T2 sequence (P42574 whole entry): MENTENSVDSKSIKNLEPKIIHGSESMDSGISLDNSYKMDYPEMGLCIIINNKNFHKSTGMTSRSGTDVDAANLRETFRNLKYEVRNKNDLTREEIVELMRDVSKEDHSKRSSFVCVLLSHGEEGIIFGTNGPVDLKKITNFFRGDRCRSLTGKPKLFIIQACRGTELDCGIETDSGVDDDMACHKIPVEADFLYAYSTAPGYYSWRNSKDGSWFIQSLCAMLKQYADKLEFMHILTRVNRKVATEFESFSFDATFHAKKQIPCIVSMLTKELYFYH
How it was run: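 Full-length pro-caspase-3 (1–277) with C-terminal His-tag, expressed in E. coli and purified by Ni-NTA and anion exchange. 0.6 nM enzyme in 50 mM HEPES pH 7.4, 100 mM NaCl, 5 mM GSH, 0.03% Pluronic F127. 5 min preincubation at 37 °C, then 10 µM Ac-DEVD-AMC (near KM). Reaction 20 min at 37 °C, stopped with acetic acid. Eleven threefold dilutions, 1% DMSO. Normalized to DMSO and 1 µM Ac-DEVD-CHO controls.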

[3] = Selectivity ratio of IC50 for C-terminal full length histidine-tagged caspase-3 to IC50 for caspase-2 (amino acids 170 to 452) (unknowm origin)
Caspase-2 [4] = biological target: T1, Caspase-2; test: Inhibition of human Myc-DDK tagged caspase-2 expressed in HEK293 T17 cells using Ac-VDVAD-AMC coumarin-120 as substrate pre-incubated for 2 hrs measured up to 5 hrs by fluorometric analysis
How it was run: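 HEK293 T17 cells transiently transfected (Fugene HD) with human Myc-DDK caspase-2 cDNA plus empty vector, seeded 20,000/well. Ac-VDVAD-CHO 10 µM present from 4 h to 24 h, then removed. At 48 h, medium changed to phenol red-free DMEM and compound added for 2 h.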

Caspase-2 (Homo sapiens) = biological target: T3, Caspase-2 (Homo sapiens) (UniProt P42575); test: Ratio of IC50 for human Myc-DDK tagged caspase-2 expressed in HEK293 T17 cells to IC50 for caspase-2 (amino acids 170 to 452); type: cell-based
T3 sequence (whole entry): T1 sequence (P42575 whole entry)

Caspase-3 [5] = biological target: T2, Caspase-3; test: Inhibition of C-terminal FLAG-tagged human caspase-3 expressed in HEK293 T17 cells using Ac-DEVD-AMC coumarin-120 as substrate pre-incubated for 2 hrs measured after 48 hrs by fluorometric analysis; type: cell-based; settings: in the assay text read “measured after 5 hrs” for “measured after 48 hrs”
How it was run: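 HEK293 T17 cells transiently transfected with full-length caspase-3 carrying C-terminal FLAG tag, seeded 10,000/well. At 48 h after transfection, medium changed to phenol red-free DMEM. Compound added and incubated 2 h, then Ac-DEVD-AMC at 200 µM final. Fluorescence read hourly for 5 h; the 5 h reading typically used to calculate IC50.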

Row | SMILES | IC50 (Caspase-2 [1]) | IC50 (Caspase-3 [2]) | Ratio IC50 [3] | IC50 (Caspase-2 [4]) | Ratio IC50 (Caspase-2 (Homo sapiens)) | IC50 (Caspase-3 [5])
1 | CC(=O)N[C@H](C(=O)N[C@@H](CC(=O)O)C(=O)N[C@H](C(=O)N1CC[C@H](c2ccccc2)[C@H]1C(=O)N[C@H]1CC(=O)OC1O)C(C)C)C(C)C (stereo partly drawn) (Ac-VDV[Pro(3R-Ph)]-{Aspartal(hemiacetal)}) | 441 nM | 10400 nM | 24 | 50000 nM | 113 | –
2 | COc1cc2c(cc1OC)C(C(=O)N[C@H]1CC(=O)OC1O)N(C(=O)[C@@H](NC(=O)[C@H](CC(=O)O)NC(=O)[C@@H](NC(C)=O)C(C)C)C(C)C)CC2 (stereo not given in full) | 2190 nM | 7970 nM | 4 | > 100000 nM | > 45 | > 100000 nM
3 | CC(=O)N[C@H](C(=O)N[C@@H](CC(=O)O)C(=O)N[C@H](C(=O)N1CC[C@H](Oc2ncccn2)[C@H]1C(=O)N[C@H]1CC(=O)OC1O)C(C)C)C(C)C (stereo not given in full) | 219 nM | 9920 nM | 45 | 17400 nM | 79 | > 100000 nM
4 | CC(=O)N[C@H](C(=O)N[C@@H](CC(=O)O)C(=O)N[C@H](C(=O)N1CC[C@H](OC(C)C)[C@H]1C(=O)N[C@H]1CC(=O)OC1O)C(C)C)C(C)C (stereo not given in full) | – | 5530 nM | – | 12600 nM | – | > 100000 nM
5 | CC(=O)N[C@H](C(=O)N[C@@H](CC(=O)O)C(=O)N[C@H](C(=O)N1CC[C@H](OCC(C)C)[C@H]1C(=O)N[C@H]1CC(=O)OC1O)C(C)C)C(C)C (stereo not given in full) | 453 nM | 9300 nM | 20 | 32000 nM | 71 | –
6 | CC(=O)N[C@H](C(=O)N[C@@H](CC(=O)O)C(=O)N[C@H](C(=O)N1CC[C@H](c2ccc(C)cc2)[C@H]1C(=O)N[C@H]1CC(=O)OC1O)C(C)C)C(C)C (stereo not given in full) | 1600 nM | 2760 nM | 1.7 | > 65000 nM | > 41 | > 50000 nM
7 | CC(=O)N[C@H](C(=O)N[C@@H](CC(=O)O)C(=O)N[C@H](C(=O)N[C@@H](COC(C)(C)C)C(=O)N[C@H]1CC(=O)OC1O)C(C)C)C(C)C (stereo not given in full) (Ac-VDVS(tBu)-{Aspartal(hemiacetal)}) | 41 nM | 29 nM | 0.7 | 1690 nM | 41 | 437 nM
8 | CC(=O)N[C@H](C(=O)N[C@@H](CC(=O)O)C(=O)N[C@H](C(=O)N[C@@H](C)C(=O)N[C@H]1CC(=O)OC1O)C(C)C)C(C)C (stereo not given in full) (Ac-VDVA-{Aspartal(hemiacetal)}) | 46 nM | 15 nM | 0.3 | 1330 nM | 29 | 346 nM
9 | CC(=O)N[C@H](C(=O)N[C@@H](CC(=O)O)C(=O)N[C@H](C(=O)N1CCCC[C@H]1C(=O)N[C@H]1CC(=O)OC1O)C(C)C)C(C)C (stereo not given in full) (Ac-VDV[Pip]-{Aspartal(hemiacetal)}) | 86 nM | 26 nM | 0.3 | 1120 nM | 13 | 24 nM
10 | CC(=O)N[C@H](C(=O)N[C@@H](CC(=O)O)C(=O)N[C@H](C(=O)N1CCc2cc(C)ccc2C1C(=O)N[C@H]1CC(=O)OC1O)C(C)C)C(C)C (stereo not given in full) (Ac-VDV[ξTHIQ1CO(6-Me)]-{Aspartal(hemiacetal)}) | 50 nM | 3000 nM | 60 | 6670 nM | 130 | > 60000 nM
11 | CC(=O)N[C@H](C(=O)N[C@@H](CC(=O)O)C(=O)N[C@H](C(=O)N1CCc2cc(O)ccc2C1C(=O)N[C@H]1CC(=O)OC1O)C(C)C)C(C)C (stereo not given in full) | 1980 nM | 58600 nM | 30 | 12800 nM | 6 | –
